Test results published in publication PMC4720140 (Journal of medicinal chemistry, 2015).
“Also recorded” adds a separate entry of the source.

Assays:
[1] = test system: PC-3 cells; experiment: MTT cell viability assay in PC-3 cells; type: cell-based; settings: 24 h exposure in serum-free medium
Method in brief: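 PC-3 cells plated uncoated at 5000 cells/well in 10% FBS. After 24 h, exposed to test compound in serum-free medium for 24 h. MTT added (0.5 mg/mL final) for 2 h, then medium replaced with DMSO and absorbance read at 595 nm. Viability expressed as % of vehicle-treated control; n = 6, means ± SD.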

[2] = test system: phosphorylation of Ser473-Akt, MDM2 and IKK in PC-3 xenograft tumors; experiment: Western blot of Akt signaling markers in PC-3 tumor lysates; type: in vivo, athymic nude mice; settings: after 21 days
[3] = test system: subcutaneous PC-3 xenograft tumors; experiment: PC-3 xenograft tumor growth in nude mice; type: in vivo, athymic nude mice; settings: versus vehicle
[4] = test system: ILK distribution in LNCaP cells; experiment: Immunocytochemistry of cellular distribution of ILK in LNCaP cells; type: cell-based; settings: serum-free medium, 24 h
Method in brief: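 LNCaP cells seeded on poly-L-lysine-coated surfaces at 12000 cells/cm² for 24 h, then exposed to test compound in serum-free RPMI 1640 for 24 h. Fixed in 4% formaldehyde for 20 min, permeabilised with 0.1% Triton X-100 for 15 min at room temperature, blocked in 1% FBS for 1 h. Endogenous ILK stained with antibody (1:300) overnight, then Alexa Fluor-conjugated secondary (1:500) for 2 h. Nuclei stained with DAPI; imaged by confocal microscopy.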

[5] = test system: phosphorylation of Akt (Ser473), MDM2 and IKK in PC-3 cells; experiment: Western blot of Akt signaling in PC-3 cells; type: cell-based; settings: different concentrations, 24 h
[6] = test system: phosphorylation of Akt (Ser473), MDM2 and IKK in LNCaP cells; experiment: Western blot of Akt signaling in LNCaP cells; type: cell-based; settings: different concentrations, 24 h
Method in brief: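 Lines kept in RPMI 1640 with 10% FBS at 37 °C, 5% CO₂. LNCaP were seeded on poly-L-lysine-coated flasks (12000 cells/cm²) for 24 h, then dosed in serum-free RPMI. Cells got test compound for 24 h, then were scraped and lysed in 1% SDS/Tris pH 8 buffer with protease inhibitors. Lysates were spun at 14000g and BCA-normalized, then run on SDS-PAGE/nitrocellulose, probed with primary antibody (1:1000, overnight, 4 °C) and HRP secondary, and detected by ECL.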

[7] = test system: membrane translocation of Akt and PHLPP1 in LNCaP cells; experiment: Western blot of membrane versus cytoplasmic fractions of LNCaP cells; type: cell-based; settings: 24 h
[8] = test system: Akt and PHLPP1 membrane localization in LNCaP cells; experiment: Immunocytochemistry of cellular distribution of Akt and PHLPP1 in LNCaP cells; type: cell-based; settings: serum-free medium, 24 h
[9] = target: T1, PH domain of ILK (Homo sapiens, UniProt Q13418); experiment: SPR binding to the ILK PH domain
T1 sequence (Q13418 180-212 limits assumed): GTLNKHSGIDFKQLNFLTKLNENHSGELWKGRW
Method in brief: (§1)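 Surface plasmon resonance: GST-tagged PH-domain fusion protein amine-coupled to a CM5 chip at 17000 response units. Test compound injected at 1–20 µM at a flow rate of 30 µL/min. DMSO at 1% (v/v) or less in samples and running buffer.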

[10] = target: T2, PH domain of PDK1 (Homo sapiens, UniProt O15530); experiment: SPR binding to the PDK1 PH domain
T2 sequence (O15530 459-550 limits assumed): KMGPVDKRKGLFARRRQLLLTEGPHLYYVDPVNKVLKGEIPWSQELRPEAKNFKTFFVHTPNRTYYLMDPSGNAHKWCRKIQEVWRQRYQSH
Method in brief: as §1

[11] = target: T3, PH domain of PHLPP1 (Homo sapiens, UniProt O60346); experiment: SPR binding to the PHLPP1 PH domain
T3 sequence (O60346 536-636 limits assumed): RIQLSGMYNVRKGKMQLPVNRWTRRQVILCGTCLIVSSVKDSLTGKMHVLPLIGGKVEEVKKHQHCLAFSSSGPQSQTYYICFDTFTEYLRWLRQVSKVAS
Method in brief: as §1

[12] = oral gavage 100 mg/kg once daily
[13] = ip injection 50 mg/kg once daily for 21 days

| Compound | Phosphorylation levels of Akt, MDM2 and IKK in tumor lysates [2, 12] | Suppression of PC-3 xenograft tumor growth [3, 13] | Phosphorylation level of Akt (Ser473) and/or MDM2 and IKK [5] | Phosphorylation level of Akt (Ser473) and/or MDM2 and IKK [6] | Localization of Akt and PHLPP1 to the plasma membrane ([8]; 5 µM) | Localization of Akt and PHLPP1 to the plasma membrane ([8]; 10 µM) | other results |
| --- | --- | --- | --- | --- | --- | --- | --- |
| COc1cc2c(c(C)c1C)OC(C)(CCCC(C)C)CC2 (centres unmarked) [Compound 5] | – | – | – | – | – | – | Antiproliferative effect (IC50) in PC-3 cells [1]: remained inactive |
| Cc1c(S(N)(=O)=O)cc2c(c1C)OC(C)(CCCC(C)C)CC2 (centres unmarked) [Compound 20] | parallel decreases in the phosphorylation levels of Akt, MDM2, and IKK | equipotent in suppressing PC-3 tumor growth irrespective of the route of administration | dose-dependently reduced the phosphorylation level of Akt and/or MDM2 and IKK | dose-dependently reduced the phosphorylation level of Akt and/or MDM2 and IKK | facilitated the localization of Akt and PHLPP1 to the plasma membrane | – | Phosphorylation levels of Akt, MDM2 and IKK in tumor lysates ([2]; ip injection 50 mg/kg once daily): parallel decreases in the phosphorylation levels of Akt, MDM2, and IKK; Suppression of PC-3 xenograft tumor growth ([3]; oral gavage 100 mg/kg once daily for 21 days): equipotent in suppressing PC-3 tumor growth irrespective of the route of administration; Cellular distribution of ILK ([4]; 5 µM): Lack of effect; also recorded: no apparent changes in the distribution of ILK; Membrane translocation of Akt and PHLPP1 (membrane versus cytoplasmic fractions) [7]: higher potency than 3 in facilitating the membrane translocation |
| Cc1c(O)cc2c(c1C)O[C@@](C)(CCCC(C)C)CC2 [Compound 3, (S)-2,7,8-trimethyl-2-(4-methylpentyl)chroman-6-ol] | unable to affect any of these signaling markers | significantly suppressed PC-3 xenograft tumor growth | dose-dependently reduced the phosphorylation level of Akt and/or MDM2 and IKK | dose-dependently reduced the phosphorylation level of Akt and/or MDM2 and IKK | – | facilitated the localization of Akt and PHLPP1 to the plasma membrane | Suppression of PC-3 xenograft tumor growth ([3]; oral gavage 100 mg/kg once daily for 21 days, 100 mg/kg): not apparent; also recorded: no in vivo tumor-suppressive activity; Cellular distribution of ILK ([4]; 10 µM): Lack of effect; Kd [9]: 8.7 ± 3.6 µM; Kd [10]: 10.2 ± 1.2 µM; Kd [11]: 0.69 ± 0.36 µM |
| CC(C)CCCC1(C)CCc2cc(S(N)(=O)=O)cc(F)c2O1 (centres unmarked) [Compound 21] | – | – | failed to elicit Ser473-Akt dephosphorylation | failed to elicit Ser473-Akt dephosphorylation | – | no change in the cellular distribution of Akt or PHLPP1 | – |
| CC(C)CCCC1(C)CCc2cc(S(N)(=O)=O)cc(Br)c2O1 (centres unmarked) [Compound 22] | – | – | dose-dependently reduced the phosphorylation level of Akt and/or MDM2 and IKK | dose-dependently reduced the phosphorylation level of Akt and/or MDM2 and IKK | facilitated the localization of Akt and PHLPP1 to the plasma membrane | – | – |
